The results in this text go back to PubChem BioAssay.

Experiment [1] can be described thus: inhibitors of TNFa-induced NFkB p65 translocation, primary screen, imaging, HUVEC, MLSMR starter and 10KST1 sets (AID 438;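 active = inhibition above 20% together with a positive visual image hit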;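 also: compound added about 3h40 before a 20 min TNFalpha stimulation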;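 as to inhibition: signal is the nuclear over cytoplasmic p65 intensity ratio per well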). The conditions noted are these: HUVEC TNFa-induced p65 nuclear translocation; cell count: measured here: nuclei count (cytotoxicity indicator), at 2.08 µM; inhibition: at 2 µM, stronger effect = higher value, 0% TNFa-plus-vehicle, 100% no-TNFa wells.

Experiment [2] in a line: inhibitors of mutant huntingtin aggregation, primary screen, imaging, exon1htt(103Q)mCFP cells, high-content imaging (AID 483).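 Also: compound exposure lasted 3 days before fixation.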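 As to nuclei count: percent of the per-plate median nuclei count of sample wells.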 The conditions noted are these: exon1htt(103Q)mCFP cell line, aggregate imaging, at 2 µM; inhibition of aggregation: stronger effect = higher value; nuclei count: measured here: cell count, toxicity.
A short description of experiment [3]: inhibitors of E-selectin induction by TNFa, primary screen, imaging, HUVEC, immunofluorescence, MLSMR starter and 10KST1 sets (AID 487;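 active = visually confirmed hit in the image check and inhibition above 20%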;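 as to inhibition: signal is fraction of cell area covered by stained E-selectin grains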;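 as to nuclei count: 100% = median nuclei count of all wells on the same plate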). The conditions noted are these: HUVEC TNFalpha-induced E-selectin immunofluorescence imaging, at 2 µM; inhibition: stronger effect = higher value; nuclei count: measured here: cell number, toxicity.
The target in experiment [4] is Voltage-gated potassium channel subunit beta-2 (Rattus norvegicus) (UniProt P62483). Put plainly: KvBeta enzyme negative modulators, primary screen, biochemical, NADPH fluorescence (AID 622;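 active = fluorescence slope higher than the sample average by over 3 SD, cut at about -0.22 in these data, passing the limit was not always enough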;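 also: slope of raw intensity against log time taken from 70 to 1610 s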). The conditions noted are these: recombinant KvBeta, 4-cyanobenzaldehyde reduction, at 10 µM, stronger effect = higher value.
Experiment [5] has the same target. Put plainly: KvBeta positive modulators, primary screen, biochemical, NADPH fluorescence (AID 623;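 active = NADPH fluorescence slope more negative than the mean of all samples by about 3 SD, 99.7% confidence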;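 also: fluorescence intensity change per second fitted from 20 to 320 s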). The conditions noted are these: Recombinant KvBeta, NADPH fluorescence decrease slope, 10 min; at 10 µM; stronger effect = lower value.
The target in experiment [6] is Muscarinic acetylcholine receptor M4 (Homo sapiens) (UniProt P08173). Put plainly: compounds altering M4/GIRK thallium flux, either direction, primary screen, M4 allosteric agonist project, cell-based, HEK293 M4/GIRK, BTC-AM (AID 625;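 active = fluorescence slope after compound addition differing from the mean of all tested samples at 99.7% confidence, mostly higher but some lower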;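 also: thallium influx through GIRK channels coupled to M4 in HEK293 cells with BTC-AM dye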). The conditions noted are these: at 10 µM, actives lie on both sides. The procedure, abridged: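 Material: M4/GIRK1/GIRK2 stable HEK293 cell line. Medium: pH 7.3 thallium assay buffer. Dosing: single compound concentration, 10 µM final. Schedule: 1 h dye loading, 2 min kinetic read. Measured by: kinetic fluorescence with BTC-AM dye. Read-out: post-addition slope, 15–24 s, of baseline-normalized fluorescence. Benchmarks: carbachol and DMSO controls.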

Experiment [7] can be described thus: inhibitors of Sendai virus-induced IRF3 signaling, primary screen, TLR/RLR signaling modifier project, cell-based, Sendai virus stimulus, luciferase, 10K MLSCN set (AID 602276;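 active = inhibition at or above 50% at 10 µM; inactive = inhibition below 50%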;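 also: firefly luciferase from ISG56 promoter only with Renilla not read in this screen; 0% = Sendai virus plus DMSO and 100% = medium plus DMSO without virus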). The conditions noted are these: HEK293 RL24 IRF3 luciferase reporter, at 10 µM, stronger effect = higher value. Background: In a reporter assay the amount or activity of a reporter protein is the signal.

A short description of experiment [8]: inhibitors of poly I:C-induced TLR3 signaling, primary screen, cell-based, poly I:C stimulus, luciferase, 10K MLSCN set (AID 602277;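 active = inhibition of the reporter signal at or above 50%; inactive = inhibition below 50%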). The conditions noted are these: HEK293-TLR3 RL24 IRF3 luciferase reporter, at 10 µM, stronger effect = higher value.

Each structure is given as a SMILES string. The source made the active and inactive calls.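 The calls were made as follows, unless noted: active = visual image review flags a hit and inhibition of aggregation exceeds 20%; inconclusive = visual hit but inhibition at or below 20%; inactive = no hit on visual image review.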

Sequence of Muscarinic acetylcholine receptor M4 (Homo sapiens) (P08173 whole entry, looked up): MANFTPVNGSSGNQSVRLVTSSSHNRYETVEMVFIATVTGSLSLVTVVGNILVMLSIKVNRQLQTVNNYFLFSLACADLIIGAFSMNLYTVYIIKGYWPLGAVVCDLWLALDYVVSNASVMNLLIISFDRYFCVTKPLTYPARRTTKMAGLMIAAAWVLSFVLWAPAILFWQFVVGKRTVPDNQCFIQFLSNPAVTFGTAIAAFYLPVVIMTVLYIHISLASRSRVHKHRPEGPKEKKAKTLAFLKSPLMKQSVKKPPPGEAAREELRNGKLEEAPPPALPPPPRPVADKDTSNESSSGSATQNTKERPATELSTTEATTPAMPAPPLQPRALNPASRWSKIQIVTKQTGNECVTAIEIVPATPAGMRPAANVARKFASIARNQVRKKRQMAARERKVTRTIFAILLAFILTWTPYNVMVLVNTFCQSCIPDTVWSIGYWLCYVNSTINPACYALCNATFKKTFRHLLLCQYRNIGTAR
Sequence of Voltage-gated potassium channel subunit beta-2 (Rattus norvegicus) (P62483 whole entry, looked up): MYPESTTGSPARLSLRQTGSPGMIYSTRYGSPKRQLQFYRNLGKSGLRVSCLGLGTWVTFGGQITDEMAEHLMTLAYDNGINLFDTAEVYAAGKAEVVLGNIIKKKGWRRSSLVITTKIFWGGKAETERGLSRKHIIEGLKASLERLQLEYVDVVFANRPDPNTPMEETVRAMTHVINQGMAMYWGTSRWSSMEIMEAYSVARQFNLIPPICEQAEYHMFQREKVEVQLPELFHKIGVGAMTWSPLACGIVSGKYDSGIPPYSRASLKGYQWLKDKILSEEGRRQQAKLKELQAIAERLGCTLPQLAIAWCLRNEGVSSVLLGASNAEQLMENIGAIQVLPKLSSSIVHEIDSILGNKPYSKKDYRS

The inhibition is the relative decrease from the control value, in per cent. In the case of `C=CCn1c(=O)[nH]c2cc(C(=O)N3CCN(c4cc(C)ccc4C)CC3)ccc2c1=O`, the cell count in experiment [1] was found to be 481. In addition, the inhibition in experiment [1] was -28.5% (inactive); in experiment [3], -67.4% (inactive); in experiment [7], 14.1% (inactive); in experiment [8], -2.95% (inactive). In addition, the inhibition of aggregation in experiment [2] was -1.6% (inactive). Besides, the figures for the nuclei count in experiment [2] and in experiment [3] were 109% and 127%, respectively. Besides, the values for the fluorescence slope in experiment [4] and in experiment [6] were -0.245 (inactive) and 0.00726 (inactive), respectively. In addition, in experiment [5], the NADPH fluorescence slope is -2.6e-05 (inactive).

For `COc1cccc(/C(O)=C2/C(=O)C(=O)N(CCN3CCOCC3)C2c2cccnc2)c1` (centres undefined), the cell count in experiment [1] came out at 270. The inhibition in experiment [1] was 15% (inactive); in experiment [3], -37.6% (inactive); in experiment [7] it was -4.6% (inactive); in experiment [8], 9.66% (inactive). In addition, the inhibition of aggregation in experiment [2] was 5.3% (inactive). Also, the values for the nuclei count in experiment [2] and in experiment [3] were 107% and 117%, respectively. Besides, the fluorescence slope in experiment [4] was -0.576 (inactive); in experiment [6] it was 0.00687 (inactive). Further, the NADPH fluorescence slope in experiment [5] was -1.6e-05 (inactive).

In the case of `Cc1cc(C)c(Cn2c(=O)n(CCCC(=O)NCc3ccco3)c(=O)c3ccccc32)c(C)c1`, the cell count in experiment [1] was 744. Besides, the inhibition in experiment [1] was -4.2% (inactive); in experiment [3], -64.2% (inactive); in experiment [7] it was 14.8% (inactive); in experiment [8] it was 17.8% (inactive). In experiment [2], the inhibition of aggregation was 5.8% (inactive). Besides, the values for the nuclei count in experiment [2] and in experiment [3] were 100% and 112%, respectively. Also, the fluorescence slope in experiment [4] is -0.578 (inactive); in experiment [6], 0.00693 (inactive). Also, the NADPH fluorescence slope in experiment [5] is -2.4e-05 (inactive).

As for `CCn1nnnc1NCc1cccn1C`, the cell count in experiment [1] is 401. The inhibition in experiment [1] is 11% (inactive); in experiment [3], -41.2% (inactive); in experiment [7], 16.1% (inactive); in experiment [8], 22% (inactive). For the same compound, the inhibition of aggregation in experiment [2] is -12% (inactive). In addition, the nuclei count in experiment [2] worked out at 110%; in experiment [3], 100%. The figures for the fluorescence slope in experiment [4] and in experiment [6] were -0.414 (inactive) and 0.00612 (inactive), respectively. For the same compound, in experiment [5], the NADPH fluorescence slope is 0.000106 (inactive).

Consider `O=C(COc1nnnc2ccccc12)N1CCCc2ccccc21`, for which the cell count in experiment [1] worked out at 327. The inhibition was 0.2% (inactive) in experiment [1], -50.4% (inactive) in experiment [3], 8.08% (inactive) in experiment [7] and 16.5% (inactive) in experiment [8]. In experiment [2], the inhibition of aggregation was -10.1% (inactive). For the same compound, the values for the nuclei count in experiment [2] and in experiment [3] were 106% and 130%, respectively. Further, the figures for the fluorescence slope in experiment [4] and in experiment [6] were -0.43 (inactive) and 0.00597 (inactive), respectively. In experiment [5], the NADPH fluorescence slope was -7.5e-05 (inactive).

On to `O=C(Cn1nc(C(F)(F)F)c2c1CCCC2)NCCN1CCOCC1`, for which the cell count in experiment [1] is 584. Moreover, the inhibition was -6.8% (inactive) in experiment [1], -8.6% (inactive) in experiment [3], 17.5% (inactive) in experiment [7] and 25.2% (inactive) in experiment [8]. Also, the inhibition of aggregation in experiment [2] is -26.7% (inactive). Moreover, the nuclei count in experiment [2] worked out at 103%; in experiment [3] it was 93.4%. Further, the results for the fluorescence slope in experiment [4] and in experiment [6] were -0.516 (inactive) and 0.00274 (inactive), respectively. Further, the NADPH fluorescence slope in experiment [5] is -0.00011 (inactive).

Turning to `Cc1onc(-c2c(Cl)cccc2Cl)c1C(=O)NCCCN1CCOCC1`, in experiment [1], the cell count turned out to be 618. Also, the inhibition is 3.6% (inactive) in experiment [1], -48.9% (inactive) in experiment [3], 9.5% (inactive) in experiment [7] and 10.6% (inactive) in experiment [8]. Further, the inhibition of aggregation in experiment [2] was 13.7% (inactive). Also, the nuclei count in experiment [2] worked out at 100%; in experiment [3], 84%. For the same compound, the fluorescence slope in experiment [4] is -0.47 (inactive); in experiment [6], 0.00479 (inactive). Also, the NADPH fluorescence slope in experiment [5] was -2.9e-05 (inactive).

Consider `COc1nc(N2CCOCC2)nc(-n2cccc2)n1`, for which the cell count in experiment [1] came out at 534. The inhibition was -4.1% (inactive) in experiment [1], 52.3% (inactive) in experiment [3], 2.29% (inactive) in experiment [7] and 4.71% (inactive) in experiment [8]. The inhibition of aggregation in experiment [2] was 3% (inactive). Further, the nuclei count in experiment [2] was found to be 99.6%; in experiment [3], 80.1%. Moreover, the fluorescence slope in experiment [4] was -0.547 (inactive); in experiment [6], 0.00492 (inactive). Besides, the NADPH fluorescence slope in experiment [5] was -7.1e-05 (inactive).

Consider `Cc1ccc(F)cc1NC(=O)c1cccc2nccnc12`, for which, in experiment [1], the cell count was found to be 532. Besides, the inhibition is -45.9% (inactive) in experiment [1], -61% (inactive) in experiment [3], -11.7% (inactive) in experiment [7] and -19.2% (inactive) in experiment [8]. Besides, in experiment [2], the inhibition of aggregation is -49.2% (inactive). The nuclei count came out at 13.4% in experiment [2] and 108% in experiment [3]. Besides, the figures for the fluorescence slope in experiment [4] and in experiment [6] were -0.554 (inactive) and 0.00494 (inactive), respectively. In addition, the NADPH fluorescence slope in experiment [5] was 2e-05 (inactive).

With `CC(C(=O)N1CCc2ccccc21)N1CCc2ccccc2C1` (centres undefined), the cell count in experiment [1] is 597. Further, the inhibition is -1% (inactive) in experiment [1], -86.5% (inactive) in experiment [3], 10.2% (inactive) in experiment [7] and 22.3% (inactive) in experiment [8]. In addition, the inhibition of aggregation in experiment [2] is 16.1% (inactive). Besides, the nuclei count in experiment [2] amounted to 91.1%; in experiment [3] it was 99.9%. The fluorescence slope was -0.455 (inactive) in experiment [4] and 0.00595 (inactive) in experiment [6]. Besides, the NADPH fluorescence slope in experiment [5] was 0.000133 (inactive).

As to `COc1cc2nc(C3CCC3)n(NC(=O)C3CCCC(OC)C3)c(=O)c2cc1OC` (centres undefined), the cell count in experiment [1] is 609. Besides, the inhibition in experiment [1] was -8.8% (inactive); in experiment [3], -30.3% (inactive); in experiment [7], 15.8% (inactive); in experiment [8], 9.02% (inactive). Further, in experiment [2], the inhibition of aggregation was -18% (inactive). The nuclei count in experiment [2] turned out to be 106%; in experiment [3] it was 107%. Further, the fluorescence slope in experiment [4] was -0.266 (inactive); in experiment [6], 0.00583 (inactive). Besides, in experiment [5], the NADPH fluorescence slope is -1.2e-05 (inactive).

For `CC1CCN(S(=O)(=O)c2ccc(NC(=O)CSc3nnnn3C)cc2)CC1`, in experiment [1], the cell count was 289. In addition, the inhibition was -5.4% (inactive) in experiment [1], -1.6% (inactive) in experiment [3], 10.9% (inactive) in experiment [7] and 20.7% (inactive) in experiment [8]. Besides, in experiment [2], the inhibition of aggregation was -4.7% (inactive). For the same compound, the nuclei count in experiment [2] was 107%; in experiment [3], 91.8%. The values for the fluorescence slope in experiment [4] and in experiment [6] were -0.411 (inactive) and 0.00682 (inactive), respectively. Moreover, the NADPH fluorescence slope in experiment [5] is -3.1e-05 (inactive).

As to `COc1cc(NC(=O)Cc2cccs2)ccc1-n1cnnn1`, the cell count in experiment [1] is 299. The inhibition in experiment [1] is 0% (inactive); in experiment [3] it was -50.9% (inactive); in experiment [7], 18.4% (inactive); in experiment [8], 21.1% (inactive). Moreover, the inhibition of aggregation in experiment [2] was -26.9% (inactive). The results for the nuclei count in experiment [2] and in experiment [3] were 100% and 112%, respectively. Moreover, the figures for the fluorescence slope in experiment [4] and in experiment [6] were -0.543 (inactive) and 0.00442 (inactive), respectively. The NADPH fluorescence slope in experiment [5] was -3.6e-05 (inactive).

Turning to `COc1ccc(-c2nc(N)nc(C)c2Oc2ccccc2Br)c(O)c1`, the cell count in experiment [1] was 382. Also, the inhibition is 6.9% (inactive) in experiment [1], -64.3% (inactive) in experiment [3], 10.9% (inactive) in experiment [7] and 53% (active) in experiment [8]. In experiment [2], the inhibition of aggregation was -14% (inactive). For the same compound, the nuclei count came out at 100% in experiment [2] and 85.6% in experiment [3]. In addition, the fluorescence slope was -0.496 (inactive) in experiment [4] and 0.00571 (inactive) in experiment [6]. The NADPH fluorescence slope in experiment [5] was 6e-05 (inactive).
